Legend:
[1] = tested on: DU-145; assay: Cytotoxicity against human DU145 cells after 48 hrs by SRB assay; type: functional, cell-based; conditions: Homo sapiens, DU-145, 48 h; for CC50: read-out: LC50 (the source's name)
Summary of the method: (§1)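 Cells grown in RPMI 1640 with 10% FBS and penicillin/streptomycin at 37 °C and 5% CO₂, trypsinized, then seeded at 5 × 10³/well. After 18 h drug-free attachment, samples in DMSO/EtOH/PBS (0.5:0.5:99) were added for 48 h continuous exposure. Cells were fixed with cold TCA (1 h, 4 °C) and stained with SRB (10 min). Tris-solubilized stain read at 490 nm. Triplicate wells, mean ± SD; GI₅₀ derived.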

[2] = tested on: LNCaP; assay: Cytotoxicity against human LNcaP cells after 48 hrs by SRB assay; type: functional; conditions: for CC50: read-out: LC50 (the source's name); summary of the method: as §1
[3] = tested on: PANC-1; assay: Cytotoxicity against human PANC1 cells after 48 hrs by SRB assay; type: functional; conditions: PANC-1, 48 h; for CC50: read-out: LC50 (the source's name); summary of the method: as §1
[4] = tested on: HT-29; assay: Cytotoxicity against human HT29 cells after 48 hrs by SRB assay; type: functional, cell-based; conditions: Homo sapiens, HT-29, 48 h; for CC50: read-out: LC50 (the source's name); summary of the method: as §1
[5] = Cytotoxicity against human IGROV cells after 48 hrs by SRB assay; type: functional; conditions: for CC50: read-out: LC50 (the source's name); summary of the method: as §1
[6] = tested on: HeLa; assay: Cytotoxicity against human HeLa cells after 48 hrs by SRB assay; type: functional; conditions: read-out: LC50 (the source's name); summary of the method: as §1
[7] = Cytotoxicity against human IGROV-ET cells after 48 hrs by SRB assay; type: functional; conditions: for CC50: read-out: LC50 (the source's name); summary of the method: as §1
[8] = tested on: A549; assay: Cytotoxicity against human A549 cells after 48 hrs by SRB assay; type: functional, cell-based; conditions: Homo sapiens, A549, 48 h; for GI50: read-out: GI50; summary of the method: as §1
[9] = tested on: SK-BR-3; assay: Cytotoxicity against human SKBR3 cells after 48 hrs by SRB assay; type: functional; conditions: SK-BR-3, 48 h; for CC50: read-out: LC50 (the source's name); for GI50: read-out: GI50; summary of the method: as §1
[10] = tested on: LoVo; assay: Cytotoxicity against human doxorubicin resistant LoVo cells after 48 hrs by SRB assay; type: functional; conditions: for CC50: read-out: LC50 (the source's name); summary of the method: as §1
[11] = tested on: SK-MEL-28; assay: Cytotoxicity against human SK-MEL-28 cells after 48 hrs by SRB assay; type: functional, cell-based; conditions: Homo sapiens, SK-MEL-28, 48 h; for GI50: read-out: GI50; for CC50: read-out: LC50 (the source's name); summary of the method: as §1
[12] = tested on: LoVo; assay: Cytotoxicity against human LoVo cells after 48 hrs by SRB assay; type: functional; conditions: for CC50: read-out: LC50 (the source's name)
[13] = tested on: K562; assay: Cytotoxicity against human K562 cells after 48 hrs by SRB assay; type: functional; conditions: K562, 48 h; for CC50: read-out: LC50 (the source's name); summary of the method: as §1
[14] = Cytotoxicity against human HeLa-APL cells after 48 hrs by SRB assay; type: functional; summary of the method: as §1

Compound	CC50 [1] [µM]	CC50 [2] [µM]	CC50 [3] [µM]	CC50 [4] [µM]	GI50 ([5]; read-out: GI50) [µM]	CC50 [5] [µM]	CC50 [6] [µM]	CC50 [7] [µM]	LC50 [8] [µM]	CC50 [9] [µM]	GI50 [10] [µM]	TGI [10] [µM]	CC50 [10] [µM]	CC50 [11] [µM]	GI50 [12] [µM]	TGI [12] [µM]	CC50 [12] [µM]	GI50 [13] [µM]	CC50 [13] [µM]	LC50 (concentration giving 50% net cell kill) [14] [µM]	also measured
C/C=C1\NC(=O)[C@H](Cc2ccccc2)NC(=O)[C@@H](C(C)C)NC(=O)[C@@H]([C@H](C)CC)NC(=O)[C@H](NC(=O)[C@H](NC(=O)[C@H](CCCN)NC(=O)[C@H]2CCCN2C(=O)[C@H](NC(=O)[C@@H](NC(=O)[C@@H]2CCCN2C(=O)[C@H](NC(=O)CCCC(C)C)C(C)C)C(C)C)C(C)C)[C@H](C)CC)[C@H](C)OC(=O)[C@H](C(C)C)NC1=O	1.43	0.982	2.28	4.31	4.52	0.585	0.967	0.92	4.69	0.302	2.86	2.33	0.396	1.67	4.66	4.05	3.38	1.48	1.92	0.934	GI50 [3]: 5.14 µM; TGI [3]: 4.52 µM; GI50 [4]: 4.63 µM; TGI [4]: 4.48 µM; GI50 [5]: 0.28 µM; TGI [8]: 1.53 µM; GI50 [8]: 1.61 µM; TGI [11]: 2.33 µM; GI50 [11]: 2.44 µM; TGI [13]: 1.69 µM
C/C=C1\NC(=O)[C@@H](Cc2ccccc2)NC(=O)[C@H](C(C)C)NC(=O)[C@H]([C@H](C)CC)NC(=O)[C@@H](NC(=O)[C@@H](NC(=O)[C@@H](CCCN)NC(=O)[C@@H]2CCCN2C(=O)[C@@H](NC(=O)[C@H](NC(=O)[C@H](NC(=O)[C@@H](NC(=O)CCCC(C)C)C(C)C)[C@@H](C)O)C(C)C)C(C)C)[C@H](C)CC)[C@H](C)OC(=O)[C@H](C(C)C)NC1=O	10.6	4.92	8.9	3.79	161	72	1.91	2.13	1.92	1.69	–	–	4.08	1.77	–	–	5.54	2.53	25.3	2.36	TGI [5]: 134 µM; TGI [13]: 10.5 µM
C/C=C1\NC(=O)[C@H](Cc2ccccc2)NC(=O)[C@@H](C(C)C)NC(=O)[C@@H]([C@H](C)CC)NC(=O)[C@H](NC(=O)[C@H](NC(=O)[C@H](CCCN)NC(=O)[C@H]2CCCN2C(=O)[C@H](NC(=O)[C@@H](NC(=O)[C@H](CCCN)NC(=O)[C@H](NC(=O)CCCC(C)C)C(C)C)C(C)C)C(C)C)[C@H](C)CC)[C@H](C)OC(=O)[C@H](C(C)C)NC1=O	1.4	1.12	2.24	0.446	4.7	0.576	0.951	0.957	4.62	0.296	2.88	2.7	0.484	1.64	4.94	4.18	3.33	1.62	2.18	9.6	GI50 [2]: 0.675 µM; TGI [2]: 2.24 µM; GI50 [4]: 5.9 µM; TGI [4]: 5.14 µM; GI50 [5]: 0.292 µM; TGI [13]: 1.89 µM
CC[C@@H](C)[C@@H](NC(=O)[C@H](CCCN)NC(=O)[C@H]1CCCN1C(=O)[C@H](NC(=O)[C@@H](NC(=O)[C@@H](NC(=O)[C@H](NC(=O)CCCC(C)C)C(C)C)[C@@H](C)O)C(C)C)C(C)C)C(=O)N[C@H]1C(=O)N[C@H]([C@H](C)CC)C(=O)N[C@H](C(C)C)C(=O)N[C@@H](Cc2ccccc2)C(=O)NCC(=O)N[C@@H](C(C)C)C(=O)O[C@H]1C	0.953	1.42	1.81	0.775	1.64	0.361	0.526	0.308	1.46	0.683	0.83	1.02	0.362	1.78	1.84	1.85	1.68	2.53	1.97	1.45	TGI [1]: 1.16 µM; GI50 ([1]; read-out: GI50): 1.41 µM; GI50 [2]: 2.74 µM; TGI [2]: 2.78 µM; GI50 [4]: 2.26 µM; TGI [4]: 2.12 µM; GI50 [5]: 0.748 µM; GI50 [7]: 0.465 µM; GI50 ([7]; read-out: GI50): 0.722 µM; TGI [8]: 2.1 µM; GI50 [8]: 1.63 µM; TGI [9]: 1.64 µM; GI50 [9]: 1.66 µM; TGI [11]: 1.7 µM; GI50 [11]: 1.39 µM; TGI [13]: 3.04 µM; GI50 [14]: 1.83 µM; TGI [14]: 2.86 µM
C/C=C1\NC(=O)[C@H](Cc2ccccc2)NC(=O)[C@@H](C(C)C)NC(=O)[C@@H]([C@H](C)CC)NC(=O)[C@H](NC(=O)[C@H](NC(=O)[C@H](CCCN)NC(=O)[C@H]2CCCN2C(=O)[C@H](NC(=O)[C@@H](NC(=O)[C@@H](NC(=O)[C@H](NC(=O)CCCCC(C)=O)C(C)C)[C@@H](C)O)C(C)C)C(C)C)[C@H](C)CC)[C@H](C)OC(=O)[C@H](C(C)C)NC1=O	1.67	1.39	2.29	2.35	–	0.851	1.37	0.638	1.81	1.05	5.05	7.66	3.71	1.84	8.59	8.1	3.9	–	1.91	1.44	TGI [9]: 6.31 µM; GI50 [9]: 7.27 µM
C/C=C1\NC(=O)[C@H](Cc2ccccc2)NC(=O)[C@@H](C(C)C)NC(=O)[C@@H]([C@H](C)CC)NC(=O)[C@H](NC(=O)[C@H](NC(=O)[C@H](CCCN)NC(=O)[C@H]2CCCN2C(=O)[C@H](NC(=O)[C@@H](NC(=O)[C@@H](NC(=O)[C@@H](C(C)C)N(CCCCCC)CCCCCC)[C@@H](C)O)C(C)C)C(C)C)[C@H](C)CC)[C@H](C)OC(=O)[C@H](C(C)C)NC1=O	2.28	1.48	2.27	2.03	–	1.21	1.05	4.23	1.16	3.53	–	–	3.78	1.66	–	–	4.06	–	1.9	1.22	GI50 [2]: 3.72 µM; TGI [2]: 3.3 µM; GI50 [14]: 1.81 µM; TGI [14]: 1.58 µM

From ChEMBL document CHEMBL1156597, “Structure-activity relationship of kahalalide F synthetic analogues” (J Med Chem, 2008)
